Source: ChEMBL document CHEMBL2407003, “Effects of (-)-epicatechin and derivatives on nitric oxide mediated induction of mitochondrial proteins” (Bioorg Med Chem Lett, 2013)
Calls of active or inactive are those of the source. The calls are words filed in the database; no cut-off is given here.

Legend:
[1] = Upregulation of mitofilin expression in BCAEC at EC50 after 48 hrs by Western blot analysis; format: functional; settings: Bos taurus
[2] = Upregulation of mitochondrial complex-2 expression in BCAEC at EC50 after 48 hrs by Western blot analysis relative to control; format: functional; settings: Bos taurus
[3] = Upregulation of mitochondrial complex-1 expression in BCAEC at 100 nmol/L after 48 hrs by Western blot analysis; format: functional; settings: Bos taurus
[4] = Upregulation of mitochondrial complex-1 expression in BCAEC at EC50 after 48 hrs by Western blot analysis relative to control; format: functional; settings: Bos taurus
[5] = Upregulation of TFAM expression in BCAEC at EC50 after 48 hrs by Western blot analysis in presence of L-NAME; format: functional; settings: Bos taurus
[6] = Upregulation of TFAM expression in BCAEC at EC50 after 48 hrs by Western blot analysis; format: functional; settings: Bos taurus
[7] = Upregulation of porin expression in BCAEC at EC50 after 48 hrs by Western blot analysis in presence of L-NAME; format: functional; settings: Bos taurus
[8] = molecular target: T1, Citrate synthase, mitochondrial (Bos taurus) (UniProt Q29RK1); assay: Induction of citrate synthase activity in BCAEC at EC50 after 48 hrs in presence of L-NAME
T1 sequence (whole entry): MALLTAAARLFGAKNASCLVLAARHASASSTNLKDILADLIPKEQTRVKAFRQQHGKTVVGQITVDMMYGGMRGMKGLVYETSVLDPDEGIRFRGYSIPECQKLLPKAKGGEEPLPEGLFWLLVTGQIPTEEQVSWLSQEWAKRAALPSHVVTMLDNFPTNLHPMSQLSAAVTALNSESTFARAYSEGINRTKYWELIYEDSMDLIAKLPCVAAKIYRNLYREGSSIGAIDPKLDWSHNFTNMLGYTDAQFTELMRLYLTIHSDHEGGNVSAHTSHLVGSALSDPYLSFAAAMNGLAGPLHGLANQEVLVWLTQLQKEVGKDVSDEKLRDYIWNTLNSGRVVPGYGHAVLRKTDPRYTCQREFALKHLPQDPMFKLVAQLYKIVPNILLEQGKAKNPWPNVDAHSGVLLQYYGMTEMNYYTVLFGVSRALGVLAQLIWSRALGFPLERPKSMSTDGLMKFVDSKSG

[9] = Upregulation of mitofilin expression in BCAEC at EC50 after 48 hrs by Western blot analysis in presence of L-NAME; format: functional; settings: Bos taurus
[10] = molecular target: T2, Nitric oxide synthase 3 (Bos taurus, UniProt P29473); assay: Activation of eNOS in BCAEC assessed as increase in nitric oxide level after 10 mins by fluorometric analysis
T2 sequence (P29473 whole entry): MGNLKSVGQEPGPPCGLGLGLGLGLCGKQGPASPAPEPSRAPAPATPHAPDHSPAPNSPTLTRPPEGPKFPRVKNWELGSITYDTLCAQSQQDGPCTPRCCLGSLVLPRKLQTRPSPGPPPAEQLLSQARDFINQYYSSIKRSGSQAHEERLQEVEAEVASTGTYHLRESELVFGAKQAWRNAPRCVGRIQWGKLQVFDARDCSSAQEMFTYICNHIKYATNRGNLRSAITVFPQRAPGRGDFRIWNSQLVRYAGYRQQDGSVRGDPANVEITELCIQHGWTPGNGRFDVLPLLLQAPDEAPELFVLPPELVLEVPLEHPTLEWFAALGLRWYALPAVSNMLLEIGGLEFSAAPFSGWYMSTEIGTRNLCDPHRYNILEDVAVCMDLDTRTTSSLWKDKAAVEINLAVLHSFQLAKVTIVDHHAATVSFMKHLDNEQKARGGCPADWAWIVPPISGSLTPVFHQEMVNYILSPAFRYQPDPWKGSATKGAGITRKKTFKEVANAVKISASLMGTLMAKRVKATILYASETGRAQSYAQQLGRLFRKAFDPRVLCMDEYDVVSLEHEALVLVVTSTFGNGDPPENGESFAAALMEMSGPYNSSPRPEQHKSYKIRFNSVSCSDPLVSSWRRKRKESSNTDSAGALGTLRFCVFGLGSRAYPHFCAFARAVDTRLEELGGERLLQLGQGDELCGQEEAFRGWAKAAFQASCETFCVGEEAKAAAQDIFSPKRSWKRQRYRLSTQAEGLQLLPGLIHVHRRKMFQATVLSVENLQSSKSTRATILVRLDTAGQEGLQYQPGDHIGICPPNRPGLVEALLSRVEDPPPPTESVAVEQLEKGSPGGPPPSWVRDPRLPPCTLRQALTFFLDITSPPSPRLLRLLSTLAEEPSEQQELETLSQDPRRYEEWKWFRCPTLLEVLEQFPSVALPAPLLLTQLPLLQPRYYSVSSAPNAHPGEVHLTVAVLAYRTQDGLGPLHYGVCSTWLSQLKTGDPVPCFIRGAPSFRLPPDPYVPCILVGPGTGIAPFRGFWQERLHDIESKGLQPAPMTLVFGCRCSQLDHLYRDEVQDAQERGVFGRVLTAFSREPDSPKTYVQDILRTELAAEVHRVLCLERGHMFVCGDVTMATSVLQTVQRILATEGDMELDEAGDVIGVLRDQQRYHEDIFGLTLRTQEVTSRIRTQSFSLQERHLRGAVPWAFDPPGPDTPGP
How it was run: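 Bovine coronary artery endothelial cells, in triplicate, were exposed to a range of concentrations of each compound. Medium was collected 10 min after treatment, and NO was quantified as nitrite/nitrate with a commercial kit. Sigmoidal concentration-response curves were fitted to the triplicate means to give EC50.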

[11] = Upregulation of mitochondrial complex-1 expression in BCAEC at EC50 after 48 hrs by Western blot analysis in presence of L-NAME; format: functional; settings: Bos taurus
[12] = Upregulation of mitochondrial complex-2 expression in BCAEC at EC50 after 48 hrs by Western blot analysis in presence of L-NAME; format: functional; settings: Bos taurus
[13] = Upregulation of porin expression in BCAEC at EC50 after 48 hrs by Western blot analysis; format: functional; settings: Bos taurus
[14] = molecular target: T1, Citrate synthase, mitochondrial (Bos taurus); assay: Induction of citrate synthase activity in BCAEC at EC50 after 48 hrs relative to control
[15] = Upregulation of mitochondrial complex-1 expression in BCAEC at 0.01 nmol/L after 48 hrs by Western blot analysis; format: functional; settings: Bos taurus

Activity [8] | EC50 [10] [nM] | Activity [14] [%] | Compound | Activity [1] | Activity [2] [%] | Activity [3] | Activity [4] | Activity [5] | Activity [6] | Activity [7] | Activity [9] | Activity [11] | Activity [12] | Activity [13] | Activity [15]
inactive | 2 | 30 | Oc1cc(O)c2c(c1)O[C@H](c1ccc(O)c(O)c1)[C@H](O)C2 [(-)-EPICATECHIN] | Active | 25 | Active | 20% | inactive | Active | inactive | inactive | inactive | inactive | inactive | –
inactive | 0.006 | 30 | CC(=O)Oc1cc(OC(C)=O)c2c(c1)O[C@H](c1ccc(OC(C)=O)c(OC(C)=O)c1)[C@H](OC(C)=O)C2 [EPICATECHIN PENTAACETATE] | Active | 25 | – | 60% | inactive | Active | inactive | inactive | inactive | inactive | Active | Active
inactive | 1 | 30 | CCOc1cc([C@H]2Oc3cc(O)cc(O)c3C[C@H]2O)ccc1O | – | – | – | inactive | – | – | inactive | inactive | inactive | inactive | Active | –
